Active and inactive are the calls of the source. No cut-off for these calls is given here.

The target in assay [1] is T1, Melanocortin receptor 4 (Homo sapiens, UniProt P32245). In words: Activity at hMC4R transfected in HEK293 cells assessed as intracellular cAMP accumulation relative to MT2. Format: functional, cell-based. Details: concentration or dose not given beside the values.
Assay [2] addresses T2, Melanocortin receptor 5 (Homo sapiens, UniProt P33032). Nature of the assay: Displacement of [125I]NDP-alphaMSH from human MC5 receptor expressed in HEK293 cells. Format: cell-based. Put shortly: (§1)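 Whole-cell competition used transfected HEK293 cells seeded 48 h ahead at 100 000 cells/well. Binding buffer was MEM with 25 mM HEPES pH 7.4, 0.2% BSA, 1 mM 1,10-phenanthroline, leupeptin and bacitracin. Radioactivity was gamma-counted, and IC50 was obtained by nonlinear least-squares fit.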

Assay [3] has as its target T1, Melanocortin receptor 4. In words: Displacement of [125I]NDP-alphaMSH from human MC4 receptor expressed in HEK293 cells relative to MT2. Format: cell-based. Put shortly: (§2)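 Binding efficiency was measured in the whole-cell [¹²⁵I]NDP-α-MSH competition assay on receptor-transfected HEK293 cells (30 min, 37 °C). It is expressed as the peptide's maximal percentage specific binding relative to MTII agonist binding, with peptides tested at 10⁻¹⁰ to 10⁻⁵ M.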

Assay [4] addresses T3, Melanocortin receptor 3 (Homo sapiens, UniProt P41968). Nature of the assay: Activity at hMC3R transfected in HEK293 cells assessed as intracellular cAMP accumulation relative to MT2. Details: concentration or dose not given beside the values. Format: functional, cell-based.
Assay [5] deals with T2, Melanocortin receptor 5. Nature of the assay: Displacement of [125I]NDP-alphaMSH from human MC5 receptor expressed in HEK293 cells relative to MT2. Format: cell-based. The procedure, abridged:
as §2

For assay [6], the target named is T3, Melanocortin receptor 3. Nature of the assay: Activity at hMC3R transfected in HEK293 cells assessed as intracellular cAMP accumulation. Format: functional, cell-based. The procedure, abridged: (§3)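 HEK293 cells stably carrying the human MC receptor were seeded 48 h ahead at 50 000 cells/well. They were preincubated 1 min at 37 °C in EBSS with IBMX, then exposed to peptide at 10⁻¹⁰ to 10⁻⁵ M for 3 min at 37 °C. Ice-cold Tris/EDTA stopped the reaction, and lysates were boiled 15 min. Total cAMP was measured by competitive binding kit, and EC50 was obtained by nonlinear least-squares fit.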

Assay [7] addresses T3, Melanocortin receptor 3. Nature of the assay: Displacement of [125I]NDP-alphaMSH from human MC3 receptor expressed in HEK293 cells relative to MT2. Format: cell-based. Put shortly: as §2
Assay [8] concerns the target T4, Melanocyte-stimulating hormone receptor (Homo sapiens, UniProt Q01726). Nature of the assay: Displacement of [125I]NDP-alphaMSH from human MC1 receptor expressed in HEK293 cells relative to MT2. Format: cell-based. Put shortly:
as §2
Target sequence in this assay (Q01726 whole entry, looked up): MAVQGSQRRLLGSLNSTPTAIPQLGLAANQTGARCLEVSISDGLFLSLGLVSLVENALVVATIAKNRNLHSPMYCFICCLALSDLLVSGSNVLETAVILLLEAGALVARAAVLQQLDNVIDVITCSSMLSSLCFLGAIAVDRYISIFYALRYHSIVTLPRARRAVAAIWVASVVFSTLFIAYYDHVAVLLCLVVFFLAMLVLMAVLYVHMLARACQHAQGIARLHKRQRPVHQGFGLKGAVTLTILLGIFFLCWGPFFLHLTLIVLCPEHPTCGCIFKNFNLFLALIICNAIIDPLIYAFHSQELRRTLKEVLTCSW

Assay [9] deals with T4, Melanocyte-stimulating hormone receptor. Nature of the assay: Activity at hMC1R transfected in HEK293 cells assessed as intracellular cAMP accumulation relative to MT2. Format: functional, cell-based. Also on record: concentration or dose not given beside the values.
Target sequence in this assay (Q01726 whole entry, looked up): as above
The target in assay [10] is T2, Melanocortin receptor 5. In words: Activity at hMC5R transfected in HEK293 cells assessed as intracellular cAMP accumulation. Format: functional, cell-based. The procedure, abridged:
as §3

Assay [11] has as its target T4, Melanocyte-stimulating hormone receptor. Nature of the assay: Displacement of [125I]NDP-alphaMSH from human MC1 receptor expressed in HEK293 cells. Format: cell-based. Put shortly:
as §1

For assay [12], the target named is T2, Melanocortin receptor 5. In words: Activity at hMC5R transfected in HEK293 cells assessed as intracellular cAMP accumulation relative to MT2. Format: functional, cell-based.
The target in assay [13] is T1, Melanocortin receptor 4. In words: Displacement of [125I]NDP-alphaMSH from human MC4 receptor expressed in HEK293 cells. Format: cell-based. The procedure, abridged: as §1
For assay [14], the target named is T3, Melanocortin receptor 3. Nature of the assay: Displacement of [125I]NDP-alphaMSH from human MC3 receptor expressed in HEK293 cells. Format: cell-based. The procedure, abridged:
as §1

Assay [15] concerns the target T1, Melanocortin receptor 4. Nature of the assay: Activity at hMC4R transfected in HEK293 cells assessed as intracellular cAMP accumulation. Format: functional, cell-based. Put shortly:
as §3

T2 sequence (P33032 whole entry): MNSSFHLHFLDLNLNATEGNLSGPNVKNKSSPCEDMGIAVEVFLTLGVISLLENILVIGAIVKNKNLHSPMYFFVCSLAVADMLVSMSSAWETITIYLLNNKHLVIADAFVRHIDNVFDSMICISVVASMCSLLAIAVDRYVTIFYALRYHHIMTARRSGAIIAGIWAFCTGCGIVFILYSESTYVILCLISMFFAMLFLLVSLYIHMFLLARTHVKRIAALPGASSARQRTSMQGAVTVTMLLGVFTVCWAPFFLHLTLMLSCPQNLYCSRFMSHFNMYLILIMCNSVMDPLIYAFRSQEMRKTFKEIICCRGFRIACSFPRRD
T3 sequence (P41968 whole entry): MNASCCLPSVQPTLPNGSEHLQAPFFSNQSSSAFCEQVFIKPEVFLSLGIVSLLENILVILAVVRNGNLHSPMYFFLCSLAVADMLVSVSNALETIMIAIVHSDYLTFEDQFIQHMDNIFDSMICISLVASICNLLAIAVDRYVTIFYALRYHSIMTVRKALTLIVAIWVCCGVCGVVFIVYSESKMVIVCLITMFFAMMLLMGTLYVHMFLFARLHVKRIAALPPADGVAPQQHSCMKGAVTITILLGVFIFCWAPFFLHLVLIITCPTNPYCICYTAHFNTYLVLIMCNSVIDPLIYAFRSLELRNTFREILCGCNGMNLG
T1 sequence (P32245 whole entry): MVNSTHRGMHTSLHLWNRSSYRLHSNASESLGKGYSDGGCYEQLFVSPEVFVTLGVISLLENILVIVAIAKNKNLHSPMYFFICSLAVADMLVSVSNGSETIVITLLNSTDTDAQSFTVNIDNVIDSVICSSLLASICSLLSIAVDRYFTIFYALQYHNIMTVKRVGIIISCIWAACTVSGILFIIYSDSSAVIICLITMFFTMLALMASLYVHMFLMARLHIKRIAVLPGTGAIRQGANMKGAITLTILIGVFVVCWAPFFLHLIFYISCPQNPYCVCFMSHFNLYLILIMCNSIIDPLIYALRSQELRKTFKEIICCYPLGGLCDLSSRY

On to `CC(=O)N[C@H]1CSSC[C@@H](C(=O)N(CCCCN=C(N)N)[C@H](Cc2c[nH]c3ccccc23)C(N)=O)NC(=O)[C@@H](Cc2ccccc2)NC(=O)[C@H](Cc2c[nH]cn2)NC1=O`, for which the Activity in assay [1] is 19%; in [3], 50%; in [4], 0%; in [5], 0%; in [7], less than 10%; in [8], 0%. Further, the Activity in [9] and in [12] was 0% throughout. Further, the result in [2], in assay [6], in [10] and in assay [11] was inactive.
With `CC(=O)N[C@H]1CSSC[C@@H](C(=O)N(CCCCN=C(N)N)[C@H](Cc2c[nH]c3ccccc23)C(N)=O)NC(=O)[C@@H](Cc2ccccc2)NC(=O)[C@H](Cc2cnc[nH]2)NC1=O`, the half-inhibitory concentration (IC50) in assay [13] is 0.0007 µM; in assay [14] it was more than 1 µM. For the same compound, the half-maximal effective concentration (EC50) in assay [15] is more than 1 µM.
Take `CC(=O)N[C@H]1CSSC[C@@H](C(=O)N(CCCCN=C(N)N)[C@@H](Cc2c[nH]c3ccccc23)C(N)=O)NC(=O)[C@@H](Cc2ccccc2)NC(=O)[C@H](Cc2c[nH]cn2)NC1=O`: the Activity in assay [1] was 18%; in assay [3], 50%; in assay [4] it was 0%; in assay [5] it was 0%; in assay [7] it was 50%; in [8], less than 10%. Moreover, the Activity in assay [9] and in assay [12] was 0% in each case. Besides, the outcome in assay [2], in assay [6] and in [10] was inactive.
Consider `CC(=O)N[C@H]1CSSC[C@@H](C(=O)N(CCCCN=C(N)N)[C@@H](Cc2c[nH]c3ccccc23)C(N)=O)NC(=O)[C@@H](Cc2ccccc2)NC(=O)[C@H](Cc2cnc[nH]2)NC1=O`, for which the half-inhibitory concentration (IC50) is 0.0041 µM in assay [13], more than 1 µM in assay [14] and more than 1 µM in [11]. Further, in assay [15], the EC50 was more than 1 µM.
For the compound `CC(=O)N[C@H]1CCC(=O)NCC[C@@H](C(=O)N[C@@H](Cc2c[nH]c3ccccc23)C(N)=O)N(CCCCN=C(N)N)C(=O)[C@@H](Cc2ccccc2)NC(=O)[C@H](Cc2cnc[nH]2)NC1=O`, the IC50 in assay [14] and in [11] was more than 1 µM throughout.
Take `CC(=O)N[C@H]1CCC(=O)NCCC[C@@H](C(=O)N[C@@H](Cc2c[nH]c3ccccc23)C(N)=O)N(CCCCN=C(N)N)C(=O)[C@@H](Cc2ccc3ccccc3c2)NC(=O)[C@H](Cc2c[nH]cn2)NC1=O`: the Activity in [1] was 0%; in assay [3] it was 0%; in assay [4], 0%; in assay [5] it was 0%; in assay [7], 50%; in assay [8], less than 10%. Besides, the Activity in assay [9] and in [12] was 0% throughout. Besides, the result in [2], in assay [13], in [6], in assay [15] and in assay [10] was inactive. In addition, the figures for the 50% inhibitory concentration (IC50) in assay [14] and in assay [11] were more than 1 µM and more than 10 µM, respectively.
Turning to `CC(=O)N[C@H]1CCC(=O)NCCC(C(=O)N[C@@H](Cc2c[nH]c3ccccc23)C(N)=O)N(CCCCN=C(N)N)C(=O)[C@@H](Cc2ccccc2)NC(=O)[C@H](Cc2c[nH]cn2)NC1=O` (stereo not given in full), the Activity in assay [1] is 0%; in assay [3], 0%; in [4], 0%; in assay [5] it was 0%; in assay [7] it was 50%; in assay [8] it was less than 10%. Moreover, the Activity in [9] and in assay [12] was 0% in each case. Further, the outcome in [2], in [13], in [6], in assay [15] and in assay [10] was inactive.
For `CC(=O)N[C@H]1CSSC[C@@H](C(=O)N(CCCCN=C(N)N)C(Cc2c[nH]c3ccccc23)C(N)=O)NC(=O)[C@@H](Cc2ccc3ccccc3c2)NC(=O)[C@H](Cc2c[nH]cn2)NC1=O` (stereo in doubt), the Activity is 0% in assay [1]; 0% in assay [3]; 0% in assay [4]; less than 10% in assay [5]; 0% in assay [7]; less than 10% in assay [8]. In addition, the Activity in assay [9] and in assay [12] was 0% each time. The concentration for half-maximal inhibition (IC50) was 0.209 µM in assay [2] and more than 1 µM in assay [11]. The outcome in assay [13], in [6], in assay [14], in [15] and in [10] was inactive.
Turning to `CC(=O)N[C@H]1CCC(=O)NCCC[C@@H](C(=O)N[C@@H](Cc2c[nH]c3ccccc23)C(N)=O)N(CCCCN=C(N)N)C(=O)[C@@H](Cc2ccccc2)NC(=O)[C@H](Cc2c[nH]cn2)NC1=O`, the Activity was less than 10% in assay [1]; 50% in assay [3]; 0% in [4]; 0% in assay [5]; 50% in [7]; less than 10% in assay [8]. The Activity in assay [9] and in [12] was 0% throughout. The outcome in assay [2], in [6] and in assay [10] was inactive. The results for the IC50 in [13], in assay [14] and in assay [11] were 0.101 µM, more than 1 µM and 0.75 µM, respectively. For the same compound, in assay [15], the EC50 is more than 1 µM.
As for `CC(=O)N[C@H]1CSSC[C@H](C(=O)N[C@@H](Cc2c[nH]c3ccccc23)C(N)=O)N(CCCCN=C(N)N)C(=O)[C@@H](Cc2ccccc2)NC(=O)[C@H](Cc2c[nH]cn2)NC1=O`, the Activity was 0% in assay [1]; 0% in assay [3]; 0% in assay [4]; 0% in assay [5]; 0% in [7]; less than 10% in assay [8]. Also, the Activity in [9] and in assay [12] was 0% each time. In addition, the result in assay [2], in assay [13], in assay [6], in assay [14], in assay [15] and in [10] was inactive. In assay [11], the concentration for half-maximal inhibition (IC50) amounted to 1 µM.
In assay [13], `CC(=O)N[C@H]1CSSC[C@@H](C(=O)N[C@@H](Cc2c[nH]c3ccccc23)C(N)=O)N(CCCCN=C(N)N)C(=O)[C@@H](Cc2ccccc2)NC(=O)[C@H](Cc2cnc[nH]2)NC1=O` had an IC50 of 0.0018 µM.
`CC(=O)N[C@H]1CSSC[C@@H](C(=O)N[C@@H](Cc2c[nH]c3ccccc23)C(N)=O)N(CCCCN=C(N)N)C(=O)[C@@H](Cc2ccccc2)NC(=O)[C@H](Cc2c[nH]cn2)NC1=O`: the Activity in [1] was 0%; in assay [3] it was 50%; in assay [4] it was 0%; in assay [5], 0%; in [7], 0%; in [8] it was 0%. Moreover, the Activity in assay [9] and in [12] was 0% in each case. Further, the result in assay [2], in [6], in [14], in assay [15], in [10] and in [11] was inactive.

For the origin of these results see ChEMBL document CHEMBL1137337, “Design, synthesis, and biological evaluation of new cyclic melanotropin peptide analogues selective for the human melanocortin-4 receptor” (J Med Chem, 2006).
